Assay outcomes from PubChem BioAssay.
The list is not random: actives were taken first. Their share in the collection is about 3.5%.
MrgX1 PAM – positive allosteric modulators of MrgX1, primary screen, HEK293 cells, Fluo-4 calcium flux | Mas-related G-protein coupled receptor member X1 (Homo sapiens), Q96LB2 | FDSS; stronger effect = higher value | B-score at 10 µM | hit rate 0.63% among 310,000 | AID 588675, 2011;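 active = plate-corrected calcium response at least 3 library SD above typical, normal starting fluorescence, not activating the receptor alone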;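 also: compound read alongside a low EC10 to EC30 dose of BAM8-22 agonist; peak minus trough fluorescence over baseline measured at the second addition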
Target sequence (Q96LB2 whole entry, looked up): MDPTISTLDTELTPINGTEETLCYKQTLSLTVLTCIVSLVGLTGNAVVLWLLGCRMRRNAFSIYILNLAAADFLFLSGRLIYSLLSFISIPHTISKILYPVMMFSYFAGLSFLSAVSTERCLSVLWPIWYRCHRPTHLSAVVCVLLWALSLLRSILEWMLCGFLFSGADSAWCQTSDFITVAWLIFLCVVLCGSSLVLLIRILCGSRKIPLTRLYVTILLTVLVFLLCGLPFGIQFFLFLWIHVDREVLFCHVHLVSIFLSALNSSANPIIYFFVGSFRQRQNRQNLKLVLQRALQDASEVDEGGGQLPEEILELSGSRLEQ
RGS4 block – RGS4 inhibitors, primary screen, cell-based, HEK293 M3R inducible RGS4, calcium flux; Regulator of G-protein signaling 4 (Homo sapiens), P49798; Fluo-4 calcium flux; stronger effect = higher value; triggered by carbachol at its EC20; B-score at 10 µM; hit rate 0.45% among 310,000; AID 463165, 2010;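 active = B-score, a plate-corrected calcium signal, over three deviations above library mean, with baseline fluorescence within five deviations of library mean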;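 also: RGS4 expression induced by doxycycline in cells with stable M3 receptor; B-score is computed from the integrated fluorescence ratio over baseline after carbachol; higher B-score means a larger calcium signal and so more RGS4 inhibition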
Target sequence (P49798 whole entry, looked up): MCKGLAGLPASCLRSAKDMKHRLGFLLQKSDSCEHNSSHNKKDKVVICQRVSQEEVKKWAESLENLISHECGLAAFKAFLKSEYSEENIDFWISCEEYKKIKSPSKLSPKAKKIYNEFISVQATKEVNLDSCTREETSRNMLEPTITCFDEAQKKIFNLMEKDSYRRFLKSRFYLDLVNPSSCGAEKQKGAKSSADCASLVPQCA
MrgX1 agonist – agonists of human MrgX1 receptor, primary screen, HEK293 cells, Fluo-4 calcium flux. Fluo-4 calcium fluorescence, agonist mode; stronger effect = higher value. hit rate 0.44% among 310,000. Mas-related G-protein coupled receptor member X1 (Homo sapiens), Q96LB2. B-score at 10 µM;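 active = calcium response B-score plate-corrected fluorescence ratio at least 3 library SD, with starting fluorescence B-score inside 5 SD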
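Assay system: stable human MrgX1 HEK293 cell line. Quantity: 15,000 cells per well. Schedule: cells plated overnight, dye loaded 0.5 h 37 °C, 0.5 h room temperature. Detection: Fluo-4 NW calcium-flux fluorescence, kinetic read. Read-out basis: peak-minus-minimum fluorescence over baseline, converted to B scores. Control set: positive and negative control wells on each plate.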
MrgX1 antagonist – antagonists of human MrgX1 receptor, primary screen, HEK293 cells, Fluo-4 calcium flux. hit rate 1.3% among 310,000. BAM8-22 antagonism; stronger effect = lower value. AID 588676, 2011. Mas-related G-protein coupled receptor member X1 (Homo sapiens), Q96LB2. B-score at 10 µM;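 active = calcium-response B-score plate-corrected more than 3 library SD below zero, starting fluorescence within 5 deviations, no agonist response on first addition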;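 also: peak minus trough fluorescence over baseline after final BAM8-22 challenge near maximal dose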
RGS4 pot – RGS4 potentiators or activators, primary screen, cell-based, HEK293 M3R inducible RGS4, calcium flux; B-score at 10 µM; hit rate 0.92% among 310,000; carbachol calcium flux Fluo4; stronger effect = lower value;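 active = B-score of the integrated calcium signal more than 4 SD below the library mean, with starting fluorescence not abnormally high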;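 also: negative B-score means reduced calcium response which marks RGS4 activation or potentiation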
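Assay system: Inducible-RGS4 HEK293 cells carrying M3 receptor | Schedule: Compound preincubation 20 min at room temperature before agonist | Signal: Kinetic calcium fluorescence imaging with Fluo4-AM dye, 2 µM | Read-out basis: B score from integrated fluorescence ratio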
* marks the source's active call; other numbers are inactive results; i = inactive; nt = not tested or not shown.

SMILES	MrgX1 PAM	RGS4 block	MrgX1 agonist	MrgX1 antagonist	RGS4 pot
COc1ccc(CC(=O)O/N=C(\N)c2ccccc2)cc1OC	i	i	i	i	i
O=[N+]([O-])c1ccc(/C=N/Nc2nc(N3CCCCC3)nc(N3CCCCC3)n2)cc1	i	i	i	i	i
CCOC(=O)c1ccc(NC(=S)Nc2ccc(Br)cc2N)cc1	i	i	i	i	i
COc1ccccc1C1=NNC(=Nc2cccc(S(=O)(=O)N(C)C)c2)SC1	i	i	i	-4.98*	i
CSc1cccc(NC(=O)C2CCN(S(=O)(=O)c3ccc(F)cc3)CC2)c1	i	i	i	i	i
CCn1c(Cc2ccccc2)nnc1SCC(=O)Nc1ccc(C)cc1	i	i	i	i	i
Cc1nc2c(sc(=S)n2Cc2ccco2)c(=O)n1CC(=O)Nc1cc(F)ccc1F	i	i	i	i	i
O=c1ccc2cc3c([nH]c4ccc(Br)cc43)oc-2c1O	11.2*	i	i	i	i
CCN(CC)c1ccc(/C=N/N2C(C)CCCC2C)c(O)c1 (configuration not stated)	7.7*	i	i	i	i
Cc1ccc(NC(=O)/C(Cl)=C/c2ccccc2)cc1C	8.96*	i	i	i	i
Cc1oc2c(C)c3oc(=O)c(CCC(=O)NCCCn4ccnc4)c(C)c3cc2c1C	i	i	i	i	i
COc1ccc(C(=O)NC(=S)Nc2ccccc2F)cc1	i	i	i	i	i
CC(C)C(=O)O/N=C(\N)c1ccc(Oc2ccc(Cl)cc2)c([N+](=O)[O-])c1	i	i	i	i	-8.6*
COc1ccccc1NC(=O)CCc1nnc2ccc(N3CCN(C)CC3)nn12	i	i	i	i	i
CCOc1ccc(NCc2cccn2-c2nnc(N3CCC(C(=O)NCCCN4C(C)CCCC4C)CC3)s2)cc1 (configuration not stated)	i	i	i	i	-7.62*
Cc1cc(NC(=O)CSc2nnc(-c3cccs3)n2N)no1	i	i	i	i	i
CC(=O)Nc1cccc(C(=O)/C=C/c2ccc(/C=C/C(=O)c3cccc(NC(C)=O)c3)cc2)c1	i	4.75*	i	i	i
CC(=O)Oc1cc(O)c2c(=O)c(OC(C)=O)c(-c3ccc(OC(C)=O)c(OC(C)=O)c3)oc2c1	7.97*	i	i	i	i
CCS(=O)(=O)N1N=C(c2cccc(NS(C)(=O)=O)c2)CC1c1ccccc1 (configuration not stated)	i	i	i	-5.49*	i
CCOC(=O)c1ccc2c(c1)N(CC(=O)N1CCCC1)C(=O)C(C)(C)O2	i	i	i	i	i
C/C(O)=C(/C#N)c1nc2ccccc2[nH]1	i	i	i	i	i
O=[N+]([O-])c1cncc([N+](=O)[O-])c1Nc1cccc(O)c1	i	i	38.1*	i	i
CCCC[C@H]1COCCS(=O)(=O)N1Cc1ccc(Br)cc1	i	i	i	i	-7.09*
Cc1ccc(CSC2=NCCN2S(=O)(=O)c2ccc(F)cc2)cc1	i	i	i	i	i
CC(C)n1cc(C(=O)NC2CC(C)(C)Cc3c2cnn3-c2ccccc2)cn1 (configuration not stated)	i	i	i	i	i
SMILES	MrgX1 PAM	RGS4 block	MrgX1 agonist	MrgX1 antagonist	RGS4 pot
C/C(=N/OC(=O)c1c(-c2ccccc2Cl)noc1C)c1cnccn1	i	i	i	i	-9.79*
COc1cc(C(=O)NCC(=O)NC(C)CCc2ccccc2)cc(OC)c1OC (configuration not stated)	i	i	i	i	i
COCCN(C(=O)COC(=O)Cc1cccc(OC)c1)c1c(N)n(CC(C)C)c(=O)[nH]c1=O	i	i	i	i	i
Cc1nc2ccccn2c1C(=O)N=Nc1c(O)n(CCC(C)C)c2ccccc12	i	i	i	i	-7.31*
CCN(CC(=O)Nc1ccc2c(c1)OCCO2)C(=O)/C=C/c1ccccc1	i	i	i	i	i
CCN(CC)c1ccc(/C=N/N=C(N)N)c(O)c1	7.75*	i	i	-5.53*	i
CCN(CC)CCCN(C(=O)c1ccc(Br)cc1)c1nc(-c2ccc(OC)cc2)cs1	i	i	i	i	i
O=C(NC1CCCC1)C(c1ccccc1F)N(C(=O)c1ccco1)C1CCCC1 (configuration not stated)	i	i	i	i	-7.13*
O=C(NNC(=O)C1CC1c1ccccc1)Nc1cccc(Cl)c1 (configuration not stated)	i	i	i	-5.38*	i
CCN1C(=O)[C@@H]2[C@@H](c3ccc(SC4CCCCC4)c(OC)c3)N3CCC[C@@]3(C(=O)OC)[C@@H]2C1=O	i	nt	i	i	nt
CCN(CC(=O)Nc1ccc2c(c1)OCCO2)C(=O)CC(NC(C)=O)c1ccccc1 (configuration not stated)	i	i	i	-7.4*	i
CCn1c(CC(=O)Nc2ccc(C)cc2)nnc1SCC(=O)NCCc1ccccc1	i	i	i	-5.49*	i
C=CCSc1nc2ccccc2c(=O)n1Cc1ccccc1	i	i	i	i	i
CN1CCN(C(=O)NC2CCCCC2)CC1	i	i	i	i	i
c1ccc2c(N3CCCCC3)nc(N3CCCC3)nc2c1	i	i	i	i	i
COC(=O)c1sc2cc([N+](=O)[O-])cc(SCC(C)C)c2c1N	i	i	i	-9.24*	i
O=C1c2ccccc2CSc2c(O)cccc21	i	i	i	i	i
CCCC1(c2ccccc2)NC(=O)N(CC(=O)Nc2ccccc2C(F)(F)F)C1=O (configuration not stated)	i	i	i	i	i
